The values below come from ChEMBL document CHEMBL1124393, “Synthesis, cytotoxicity, and antiviral activity of some acyclic analogues of the pyrrolo[2,3-d]pyrimidine nucleoside antibiotics tubercidin, toyocamycin, and sangivamycin” (J Med Chem, 1989).

For one assay, the system named is Human betaherpesvirus 5. Put plainly: Antiviral activity of the compound was evaluated against the Human cytomegalo virus (HCMV). The format is functional, organism-based. In outline: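 HCMV Towne strain (plaque-purified P0 isolate), plaque reduction in HFF monolayers; inoculum about 50 PFU; compound dissolved in overlay medium. IC50 taken from linear regression of percent inhibition against log concentration. Positive controls (acyclovir, ganciclovir) in all assays; sets rejected when control deviated >1.5 SD from its mean.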

Assay [1] concerns L1210. Put plainly: Compound effect on the growth rate at 10e-4 M in L1210 Murine Leukemic cells. The format is functional, Mus musculus. Put shortly:
(§1)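 Murine L1210 leukemia cells in static suspension culture in Fischer's medium, exposed to 10⁻⁴ M compound over 3 days. Growth rate is the ratio of control to treated population doubling time, expressed as percent of control.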

The nature of assay [2]: (§2) Antiviral activity of the compound was evaluated against the Herpes simplex virus type-1 in BSC-1 cells. Format: functional, cell-based. The following applies: Human alphaherpesvirus 1, BSC-1. Put shortly:
(§3)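 HSV-1 strain S-148 plaque reduction in BSC-1 monolayers (MEM with Earle's salts, 10% fetal bovine serum); inoculum about 100 PFU; compound dissolved in overlay medium. Percent inhibition regressed against log concentration to give IC50. Acyclovir or ganciclovir positive controls in every assay; assay sets rejected if control deviated >1.5 SD from its mean.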

Assay [3] in a line: Cytotoxicity was evaluated against the Monkey kidney cells (BSC). The format is cell-based. As to conditions: Cercopithecidae. In outline: (§4)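 Uninfected HFF (human diploid foreskin fibroblasts) or BSC-1 (African green monkey kidney) cells in MEM with Earle's salts and 10% FBS, within the plaque-reduction plates. Drug-induced cytopathology was scored 0 to 4+ at 35- and 60-fold magnification on the day of staining for plaque enumeration.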

Assay [4] in a line: Cytotoxicity was evaluated against the Human diploid cells (HFF). The format is cell-based. In outline: as §4
The species entered for a further assay is Mus musculus. Description: Cytotoxicity was evaluated against the L1210 Murine leukemic cells in vitro. In outline: (§5)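 Murine L1210 cells in static suspension in Fischer's medium, growth followed over 3 days across a range of concentrations. Growth rate is the slope of log cell number versus time relative to control, from the doubling-time ratio. IC50 is the concentration reducing growth rate to 50% of control.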

Assay [5] is described as follows: (§6) Cytotoxicity was evaluated in Human neoplastic cell line (KB). The format is cell-based. In outline:
(§7)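 KB human epidermoid oral carcinoma cells in MEM with Hanks salts and 5% FBS. Inhibition of radiolabeled precursor incorporation into DNA, RNA and protein was measured. IC50s from regression against log concentration; the three values were averaged, two to five experiments each.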

For assay [6], the system named is L1210. Description: (§8) Compound effect on the growth rate of L1210 murine leukemia cells at 10e-4 M concentration. The format is functional. Put shortly:
as §1

Assay [7] deals with L1210. Put plainly: In vitro cytotoxicity was evaluated against the L1210 Murine leukemic cells. The format is cell-based. The following applies: Mus musculus. In outline: as §5
Assay [8] can be described thus: as §6. The format is functional, cell-based. In outline:
as §7

Assay [9] concerns L1210. The description is as §8. Format: functional, Mus musculus. Put shortly: as §1
A further assay has as its system Human alphaherpesvirus 1. Described as §2. The format is functional, organism-based. The following applies: Human alphaherpesvirus 1, BSC-1. Put shortly: as §3

Where only a bound is given, the exact number is not on record here.

In general, IC50 refers to the concentration that gives 50% inhibition. Consider `N#Cc1cn(C(CO)OC(CO)CO)c2ncnc(N)c12` (stereo not given), for which the IC50 (with Human betaherpesvirus 5; in [2]; in assay [3]; in [4]; in the assay listed under Mus musculus) was more than 100 µM throughout. This compound also had a Control with L1210 [1] of 80%.
For `Nc1nc2c(ncn2COCCO)c(=O)[nH]1` [ACYCLOVIR], the IC50 was 2.6 µM in assay [2], more than 100 µM in assay [5], more than 100 µM in [3] and more than 100 µM in [4].
Turning to `NC(=S)c1cn(COC(CO)CO)c2ncnc(N)c12`, the IC50 in the assay with Human betaherpesvirus 5 is 8 µM; in [2], more than 100 µM; in [5], more than 100 µM; in [3], more than 100 µM; in assay [4], more than 100 µM; with L1210 [7], more than 100 µM. Moreover, in the assay with L1210 [6], the Control stood at 71%.
Take `Nc1ncnc2c1ccn2[C@@H]1O[C@H](CO)[C@@H](O)[C@H]1O` [TUBERCIDIN]: the IC50 in assay [4] stood at 0.3 µM; in assay [8] it was 0.7 µM; in the assay on L1210 [7], 0.04 µM.
Turning to `N#Cc1cn(COC(CO)CO)c2ncnc(N)c12`, the IC50 with Human betaherpesvirus 5 is more than 320 µM; in [2], more than 100 µM; in assay [3] it was more than 100 µM; in [4] it was more than 320 µM; with L1210 [7] it was more than 100 µM. In the assay with L1210 [9], this compound yielded a Control of 87%.
Turning to `NC(=O)c1cn(COC(CO)CO)c2ncnc(N)c12`, the IC50 with Human betaherpesvirus 5 was 144 µM; in assay [2], more than 100 µM; in assay [3] it was more than 100 µM; in assay [4], more than 320 µM; in the assay with L1210 [7], more than 100 µM. In addition, the Control in the assay with L1210 [9] is reported as 84%.
Turning to `NC(=O)c1cn([C@@H]2O[C@H](CO)[C@@H](O)[C@H]2O)c2ncnc(N)c12` [SANGIVAMYCIN], the IC50 in the assay with Human betaherpesvirus 5 was determined as 0.03 µM; in assay [4], 0.08 µM; in [8], 0.2 µM; in the assay with L1210 [7], 0.003 µM.
Take `NC(=O)c1cn(C(CO)OC(CO)CO)c2ncnc(N)c12` (stereo not given): the half-inhibitory concentration (IC50) (in the assay on Human betaherpesvirus 5; in assay [2]; in assay [3]; in assay [4]) was more than 100 µM in each case. The compound further yielded a Control in the assay with L1210 [1] of 90%.
`N/C(=N\O)c1cn(COC(CO)CO)c2ncnc(N)c12`: the IC50 (with Human betaherpesvirus 5; in [2]; in [3]; in [4]; in the assay with L1210 [7]) was more than 100 µM throughout. The Control in the assay on L1210 [9] came out at 80%.
Regarding `Nc1nc2c(ncn2COC(CO)CO)c(=O)[nH]1` [GANCICLOVIR], the IC50 is 3 µM in assay [2], 1000 µM in [5], more than 100 µM in [3] and more than 100 µM in [4].
With `Nc1ncnc2c1ccn2COC(CO)CO`, the IC50 (in the assay with Human betaherpesvirus 5; in the assay on Human alphaherpesvirus 1; in [3]; in assay [4]) was more than 100 µM throughout.
Take `N#Cc1cn([C@@H]2O[C@H](CO)[C@@H](O)[C@H]2O)c2ncnc(N)c12` [TOYOCAMYCIN]: the half-maximal inhibitory concentration (IC50) in the assay on Human betaherpesvirus 5 came out at 0.05 µM; in [4], 0.03 µM; in assay [8], 0.04 µM; with L1210 [7] it was 0.004 µM.
With `Nc1ncnc2c1ccn2C(CO)OC(CO)CO` (stereo not given), the concentration for half-maximal inhibition (IC50) (in the assay on Human betaherpesvirus 5; in assay [2]; in [3]; in assay [4]; in assay [8]) was more than 100 µM each time. Further, the Control in the assay on L1210 [1] is 93%.
